Compounds with a hit are over-represented: about 3.1% of the library has one in this group of screens.
GPR7 antag: human neuropeptides B/W receptor 1 antagonism | P48145 | GPR7-expressing cells, fluorescence antagonist assay | inhibition, % at 4.4 µM | 1.1% of 290,000 active | AID 1861; in the data active = inhibition above about 16%, passing the limit was not always enough;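 also: cells stimulated with the agonist NPW; 0% = agonist with vehicle and 100% = vehicle without agonist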
CHO parental Ca: signal in parental CHO cells, OX1R antagonist counter-screen | inhibition, % at 5.6 µM | parental CHO-K1, ATP-induced calcium, Fluo-8 fluorescence | 0.63% of 330,000 active | AID 463079;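 active = inhibition above that plate's mean sample inhibition plus 3 SD, cut at about 26% in these data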;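 also: 0% = ATP-challenged DMSO wells and 100% = DMSO wells without ATP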
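Assay system: untransfected parental CHO cell line. Also added: ATP agonist challenge. Dosing: one dose, 5.6 µM nominal. Measured by: Fluo-8 fluorescence. Read-out: % inhibition. Benchmarks: ATP wells versus no-ATP DMSO wells. Repeats: no replicates.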
GalR3 antag: antagonists of human GalR3; 0.44% of 360,000 active; AID 651719; O60755; HEK293 GalR3-CNG cAMP membrane potential fluorescence; galR3 body fused to GalR1 C-terminus; inhibition, % at 3 µM;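 active = inhibition above the screen-wide average plus 3 SD, cut at about 13% in these data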;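 also: forskolin and galanin both at EC90 stimulate the cells; cAMP rise reported by CNG channel membrane potential dye signal; 0% = forskolin plus galanin with DMSO and 100% = forskolin alone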
OX1R antag-1: human HCRTR1 antagonism; CHO/OX1R cells, Fluo-8 calcium fluorescence, orexin A; inhibition, % at 5 µM; 0.43% of 330,000 active;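 active = inhibition above its plate's threshold, mean inhibition of all tested compounds on the plate plus 3 SD, cut at about 37% in these data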;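 also: 0% = orexin A challenge wells and 100% = SB-334867-A antagonist wells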
Target sequence (O43613 whole entry, looked up): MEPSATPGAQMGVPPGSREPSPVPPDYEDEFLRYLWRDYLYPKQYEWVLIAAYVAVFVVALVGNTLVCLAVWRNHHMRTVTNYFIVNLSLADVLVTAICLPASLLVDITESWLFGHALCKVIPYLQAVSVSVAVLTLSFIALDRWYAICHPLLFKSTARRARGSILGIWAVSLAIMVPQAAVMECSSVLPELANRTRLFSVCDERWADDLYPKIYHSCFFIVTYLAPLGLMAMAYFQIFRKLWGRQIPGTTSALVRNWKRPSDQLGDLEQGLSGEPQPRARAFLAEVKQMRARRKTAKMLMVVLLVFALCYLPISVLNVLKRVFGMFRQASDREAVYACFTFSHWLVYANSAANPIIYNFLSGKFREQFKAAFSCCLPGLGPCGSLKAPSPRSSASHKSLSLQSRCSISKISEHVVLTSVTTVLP
OX1R antag-2: OX1R (human) antagonism; OX1R-expressing cells, FRET antagonist read-out; inhibition, % at 6.6 µM; 1.8% of 330,000 active; O43613; in the data active = inhibition mostly above about 38%, no sharp cut-off; inactive = mostly below about 40%;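 also: 0% = agonist challenge alone and 100% = reference antagonist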
OX1R Fluo8 conf: OX1R (human) antagonism, confirmed; shares compounds with OX1R antag-1; AID 492963; inhibition, % at 5 µM; 38% of 1,100 active; CHO/OX1R cells, orexin A calcium Fluo-8 fluorescence; in the data active = inhibition above about 29%;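 also: 0% = agonist challenge alone and 100% = reference antagonist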
CHO Ca triplic: signal in parental CHO cells, OX1R antagonist counter-screen. 9.3% of 1,100 active. inhibition, % at 5.6 µM. shares compounds with OX1R antag-1. parental CHO-K1, ATP-induced calcium, Fluo-8 fluorescence;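 active = inhibition above a per-plate limit, the mean inhibition of that plate's test compounds plus 3 SD, cut at about 25% in these data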;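 also: 0% = ATP challenge with DMSO and 100% = DMSO without ATP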
OX1R HTRF confirm: OX1R (human) antagonism, HTRF confirmed. shares compounds with OX1R antag-2. OX1R-expressing cells, HTRF antagonist assay. inhibition, % at 6.6 µM. 49% of 1,800 active. AID 492964; in the data active = inhibition above about 55%;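 also: CHO cells expressing OX1R stimulated with orexin A at about EC80; 0% = agonist challenge alone and 100% = reference antagonist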
CHO-K1 HTRF: signal in parental CHO-K1 cells, OX1R antagonist counter-screen. shares compounds with OX1R antag-2. HTRF counterscreen. inhibition, % at 6.6 µM. 48% of 1,800 active. AID 493232; in the data active = inhibition above about 17%;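 also: 0% = agonist challenge with vehicle and 100% = vehicle alone without agonist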
Starred values were filed as active, the others as inactive.

Results for CSc1cccc(NC(=O)C2CCCN2S(=O)(=O)c2ccc(Br)s2)c1 (stereo not drawn) ?
GPR7 antag: -5; CHO parental Ca: -7; GalR3 antag: -5; OX1R antag-1: 98*; OX1R antag-2: 89*; OX1R Fluo8 conf: 93*; CHO Ca triplic: -16; OX1R HTRF confirm: 91*; CHO-K1 HTRF: -1

Results for Cc1ccc2cc(C)c3nnc(SCC(=O)Nc4nc5c(s4)CCCC5)n3c2c1C ?
GPR7 antag: -4; CHO parental Ca: -20; GalR3 antag: 1; OX1R antag-1: 34; OX1R antag-2: 84*; OX1R Fluo8 conf: 41*; CHO Ca triplic: -10; OX1R HTRF confirm: 75*; CHO-K1 HTRF: 0

Results for Cc1cc(CNC(=O)COc2cc(F)ccc2[N+](=O)[O-])c2ccccc2n1 ?
GPR7 antag: -13; CHO parental Ca: -1; GalR3 antag: -4; OX1R antag-1: 35; OX1R antag-2: 105*; OX1R Fluo8 conf: 11; CHO Ca triplic: 4; OX1R HTRF confirm: 34; CHO-K1 HTRF: 9

Results for Cc1cc2nc(-c3cccnc3SCC(=O)NCc3ccco3)[nH]c2cc1C ?
GPR7 antag: 7; CHO parental Ca: -14; GalR3 antag: 1; OX1R antag-1: 26; OX1R antag-2: 14; OX1R Fluo8 conf: -3; CHO Ca triplic: -3

What do the screens show for `CCOc1ccccc1-c1nc(-c2ccc(NC(=O)c3ccc(Br)o3)cc2)no1`?
GPR7 antag: -15; CHO parental Ca: -4; GalR3 antag: 1; OX1R antag-1: 35; OX1R antag-2: 69*; OX1R Fluo8 conf: 17; CHO Ca triplic: -3; OX1R HTRF confirm: 79*; CHO-K1 HTRF: 18*

How did CSCCC(NS(=O)(=O)c1ccc(Cl)cc1)C(=O)O (stereo not drawn) do in these assays?
GPR7 antag: -6; CHO parental Ca: 11; GalR3 antag: -1; OX1R antag-1: -10; OX1R antag-2: 1

What do the screens show for `COc1ccc(-c2cc(C(F)F)n3ncc(C(=O)N4CCc5ccccc54)c3n2)cc1`?
GPR7 antag: -8; CHO parental Ca: -17; GalR3 antag: 1; OX1R antag-1: -37; OX1R antag-2: 10

What do the screens show for `O=C(Cn1cnc2cc([N+](=O)[O-])ccc2c1=O)NCCc1ccc(F)cc1`?
GPR7 antag: -6; CHO parental Ca: -12; GalR3 antag: 0; OX1R antag-1: -14; OX1R antag-2: 42

What do the screens show for `COc1cccc(CNC(=O)[C@H]2CCCN2C(=O)[C@H]2CCCN2C(=O)c2ccc(F)c(C(F)(F)F)c2)c1`?
GalR3 antag: -3

How did COC(=O)[C@]12C[C@H](CC(=O)NCc3cccc(C(F)(F)F)c3)C(=O)N(Cc3ccccc3)C1=C[C@H](C1CCCC1)O[C@@H]2C do in these assays?
GalR3 antag: -4

How did COc1cccc(/C=C2/Oc3ccccc3N(CC(=O)NCC3CCCO3)C2=O)c1 (stereo not drawn) do in these assays?
GPR7 antag: -14; CHO parental Ca: -13; OX1R antag-1: 75*; OX1R antag-2: 109*; OX1R Fluo8 conf: 94*; CHO Ca triplic: -12; OX1R HTRF confirm: 94*; CHO-K1 HTRF: 13

Results for CNc1nc(Nc2ccc(C)c(Cl)c2)c2cnn(C)c2n1 ?
GPR7 antag: -2; CHO parental Ca: -16; GalR3 antag: -7; OX1R antag-1: 33; OX1R antag-2: 84*; OX1R Fluo8 conf: 9; CHO Ca triplic: -7; OX1R HTRF confirm: 84*; CHO-K1 HTRF: 12

Results for COc1ccc(OC)c(/C=N/NC(=O)c2cc3c(OC)cccc3[nH]2)c1 ?
GPR7 antag: 1; CHO parental Ca: -23; GalR3 antag: 3; OX1R antag-1: 71*; OX1R antag-2: 101*; OX1R Fluo8 conf: 32*; CHO Ca triplic: -14; OX1R HTRF confirm: 89*; CHO-K1 HTRF: 10

What do the screens show for `COc1cc(/C=C2\SC(=S)N(NS(=O)(=O)c3ccc(C)cc3)C2=O)ccc1O`?
GPR7 antag: -19; CHO parental Ca: -3; GalR3 antag: -2; OX1R antag-1: -2; OX1R antag-2: 61
